Assay results published in publication PMC3256319 (Investigational New Drugs, 2010).
Where “and” joins values, the source holds several entries; their conditions need not be identical. Equal entries are not always repeated. One block for each compound: values may come before it.

What was measured:
[1] = tested on: axitinib metabolism in human liver microsomes; format: in vitro ADME; settings: probe axitinib
[2] = Intrinsic clearance converted from in vivo systemic clearance; design: species or system human healthy volunteers
[3] = format: in vivo, human healthy volunteers
tumor growth = settings: pre-clinical tumor growth inhibition studies; cited from earlier work
[4] = cited from earlier work
[5] = concurrent administration of phenytoin, one patient; cited from earlier work
Safety and tolerability = format: in vivo, human healthy volunteers
Method in brief: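 Healthy volunteers in a randomized crossover separated by a 14-day washout. Treatments were a single fasted oral 5-mg dose on day 1, or ketoconazole 400 mg/day on days 1–7 with the 5-mg dose on day 4. Safety was monitored through adverse events, vital signs, ECGs, laboratory tests and physical examinations. AEs were graded by NCI CTCAE v3.0. All subjects receiving at least one dose of any study medication were included.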

[6] = ketoconazole 400 mg; based on IC50 in human liver microsomal preparations
[7] = Blood pressure change from baseline in crossover study; format: in vivo, human healthy volunteers
Method in brief: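 Randomized two-way crossover in healthy volunteers with placebo on day –1 and a 14-day washout. In one arm, a single oral 5-mg dose was given on day 1 after an overnight fast of at least 8 h. In the other, oral ketoconazole 400 mg/day was given on days 1–7, with the 5-mg dose given alongside it on day 4. BP was measured before blood sampling at PK timepoints and at 10 h post-dose, expressed as time-matched change from baseline. Analysis required at least one baseline and one post-baseline reading.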

[8] = in the presence of ketoconazole
[9] = axitinib in combination with ketoconazole

IC50 [1]: 400 nM
SMILES: CC(=O)N1CCN(c2ccc(OCC3COC(Cn4ccnc4)(c4ccc(Cl)cc4Cl)O3)cc2)CC1 (stereo not drawn) [Ketoconazole, ketoconazole]

clearance attributed to non-metabolic pathways, share ([2]; remaining clearance): 20%
contribution of CYP3A to total CLint ([2]; sensitivity analyses): 50%
contribution of glucuronidation to total CLint ([2]; sensitivity analyses): 30%
pre-dose axitinib plasma concentration ([3]; all pre-dose samples, below lower limit of quantification): < 0.100 ng/mL
half-life ([3]; human, plasma, oral, 5 mg): 9.44 h
fold increase in axitinib geometric mean AUC0–∞ observed clinically [3, 8]: 2.06 fold and ~ 2 fold
fold increase in axitinib geometric mean Cmax observed clinically [3, 8]: 1.50 fold and ~ 1.5 fold
predicted fold increase in axitinib geometric mean AUC0–∞ [6]: 1.8 fold
predicted fold increase in axitinib geometric mean Cmax [6]: 1.5 fold
SMILES: CNC(=O)c1ccccc1Sc1ccc2c(/C=C/c3ccccn3)n[nH]c2c1 [Axitinib]
effective axitinib concentration (tumor growth): 0.28 to 0.85 nmol/L
average axitinib plasma concentration in clinical trials ([4]; after dosing 5 mg twice daily): 0.19 ± 0.12 nmol/L
effective plasma terminal half-life [4]: 2 to 5 h
oral absolute bioavailability [4]: approximately 58%
time of peak plasma concentrations after dosing ([4]; oral, fed state): 1 to 4 h
fold reduction of axitinib AUC0–24 [5]: approximately 10 fold
fold reduction of axitinib Cmax [5]: approximately 10 fold
tolerability (Safety and tolerability; axitinib alone, single 5-mg dose): well tolerated
tolerability (Safety and tolerability; [9]): well tolerated
mean time-matched changes from baseline in BP [7, 9]: minimal
mean time-matched changes from baseline in BP ([7]; axitinib treatment alone): minimal
